CHOP inhibitor = inhibitors of CHOP induction in ER stress response; CHO-K1 CHOP-promoter luciferase, tunicamycin-induced, 15-18 h; inhibition, % at 10 µM; 220,000 compounds, 3.8% hits; AID 2732;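 active = compounds that reduced the stress-induced luciferase reporter signal by more than about 70% of percent inhibition, limit read from the data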
WT yeast gro inh = growth inhibition of WT yeast, mitochondrial fusion screen; 190,000 compounds, 2.1% hits; AID 1362; inhibition, % at 10 µM; mitochondrial fusion phenotypic screen, WT strain; in the data active = inhibition above about 58%; tested in S. cerevisiae
GRIN3A LBD mod = NR3A (human) ligand-binding domain modulation; NR3A LBD differential scanning fluorimetry, Tm shift; 0% = protein alone, 100% = glycine-bound protein; Tm shift relative to glycine control, % at 25 µM; 340,000 compounds, 2.5% hits;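 active = melting temperature shift of at least 10% of the positive control shift, at one fixed dose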
EBV gp42 inh = inhibitors of Epstein-Barr virus glycoprotein 42. Q1HVG2. Fluorescence polarization binding assay, mP read-out. inhibition, % (tested at 21.74 µM). 220,000 compounds, 0.42% hits; in the data active = inhibition above about 50%
Target sequence (Q1HVG2 whole entry, looked up): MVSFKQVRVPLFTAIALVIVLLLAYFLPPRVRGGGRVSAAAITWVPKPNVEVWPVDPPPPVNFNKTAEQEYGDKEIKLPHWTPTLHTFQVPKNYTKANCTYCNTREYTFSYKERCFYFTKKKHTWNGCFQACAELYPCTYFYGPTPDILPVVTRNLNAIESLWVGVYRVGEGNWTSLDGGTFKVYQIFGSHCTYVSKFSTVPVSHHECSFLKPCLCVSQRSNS
Tb MetRS inh = Trypanosoma brucei MetRS inhibition | purified T. brucei MetRS, ATP depletion, Kinase-Glo luminescence | 360,000 compounds, 0.4% hits | inhibition, % at 11.9 µM;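 active = inhibition above a per-plate cutoff of the control wells' mean inhibition plus 3 SD, cut at about 5.5% in these data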
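assay system = parasite MetRS enzyme | timing = 15 min preincubation, 2 h reaction, all 25 °C | evaluation = percent inhibition relative to median high and low control wells | medium = HEPES buffer containing pyrophosphatase, BSA, spermine, DTT | compound = single dose, 11.9 µM final nominal, 0.9% final DMSO | detection = Kinase-Glo luminescence, ATP depletion format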
MPTP block = permeability transition pore inhibition. isolated mouse mitochondria, Ca2+ swelling absorbance, 30 min. inhibition, % at 10 µM. 360,000 compounds, 1.4% hits;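 active = inhibition of 50% or more, scaled per plate between neutral and stimulator controls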
CHOP inh conf = confirmation of CHOP induction inhibitors | CHO-CHOP promoter luciferase reporter, tunicamycin-induced, luminescence | 2,100 compounds, 45% hits | inhibition, % at 10 µM | shares compounds with CHOP inhibitor;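 active = mean of three repeat readings of reporter signal inhibition above a set limit, cut at about 70% in these data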
MPTP counter = membrane potential counter-screen of mitochondrial pore inhibitors | shares compounds with MPTP block | isolated mitochondria, Rhodamine 123 fluorescence | inhibition, % at 10 µM | 5,000 compounds, 78% hits | AID 624504; in the data active = inhibition above about 22%
MPTP abs DR = MPTP inhibition, dose response swelling confirmation; shares compounds with MPTP block; isolated mitochondria swelling, absorbance; IC50, µM; 780 compounds, 58% hits; AID 651561; in the data active = IC50 below about 20 µM
MPTP cs DR = MPTP inhibitor counter-screen activity, dose response; shares compounds with MPTP block; isolated mitochondria counterscreen, fluorescence read-out; IC50, µM; 780 compounds, 49% hits; in the data active = IC50 below about 80 µM
Large screens that a line does not name were inactive (follow-up assays come after a bar, where shown). Shown are actives, neighbours in structure and some others; about 6.4% of the full set was active somewhere.

FC(F)(F)c1cc(C(F)(F)F)c2ccc(N/N=C/c3ccccc3)nc2n1	none
C=CCn1c(SCC(=O)Nc2sc3c(c2C#N)CCC(C)C3)nc2cc(C(=O)O)ccc2c1=O (stereo not given)	none (no result: CHOP inhibitor, WT yeast gro inh, EBV gp42 inh)
CCCC(NCC(O)COc1ccc(-c2ccccc2)cc1)c1ccccc1 (stereo not given)	CHOP inhibitor 103, MPTP block 55 | CHOP inh conf 125 | MPTP counter inactive | MPTP abs DR 4 | MPTP cs DR 48
O=[N+]([O-])c1cc(S(=O)(=O)C(F)(F)F)ccc1Sc1nc2ccccc2[nH]1	CHOP inhibitor 108, MPTP block 57 | CHOP inh conf 124 | MPTP counter 91
Clc1ccc2c(N/N=C/c3ccccc3Br)ccnc2c1	CHOP inhibitor 100, MPTP block 57 | CHOP inh conf 77 | MPTP counter 99
O=C(O)c1ccc(COc2ccc3ccccc3c2/C=C2/NC(=O)N(c3ccccc3)C2=O)cc1	none
CC1(C)CC2CC(C)(CN2C(=O)NC(=O)c2ccccc2)C1 (stereo not given)	none
CCCS(=O)(=O)N1CCCC(C(=O)NCc2ccc3c(c2)OCO3)C1 (stereo not given)	none (no result: CHOP inhibitor, EBV gp42 inh)
Cc1ccc(/C=N/N2C(=S)SC(C)(C)C2N(O)C(=O)Nc2ccc([N+](=O)[O-])cc2)cc1 (stereo not given)	CHOP inhibitor 103, GRIN3A LBD mod 12, MPTP block 91 | CHOP inh conf 78 | MPTP counter 87
N=c1n(CC(=O)c2ccc([N+](=O)[O-])cc2)c2ccccc2n1Cc1ccc(Cl)cc1	CHOP inhibitor 105, MPTP block 88 | CHOP inh conf 122 | MPTP counter inactive
O=C(Nc1ccc(Cl)cc1)Nc1ccc(N2CCCC2)c(S(=O)(=O)Nc2ccccc2Cl)c1	CHOP inhibitor 100, GRIN3A LBD mod 32, MPTP block 98 | CHOP inh conf 73 | MPTP counter 48
COCCn1c(SCC(=O)Nc2cc(C)nn2-c2ccccc2)nnc1-c1ccncc1	none
COC(=O)CS(=O)(=O)c1nnc([C@H](Cc2ccccc2)NC(=O)OC(C)(C)C)o1	CHOP inhibitor 111, MPTP block 98 | CHOP inh conf 94 | MPTP counter inactive
CC(=O)[C@@]1(O)CC[C@H]2[C@@H]3CCC4=CC(=O)CC[C@]4(C)[C@H]3CC[C@@]21C	none
Cc1cc(C)n2c(SCC(O)=C(C#N)c3nc4ccccc4[nH]3)nnc2n1	none (no result: CHOP inhibitor, WT yeast gro inh, EBV gp42 inh)
COc1ccc(C(=O)Nc2ccc3[nH]ccc3c2)cc1OC	none (no result: CHOP inhibitor, WT yeast gro inh, EBV gp42 inh)
O=C(NNc1nc2ccccc2s1)Nc1ccc(Cl)c(Cl)c1	CHOP inhibitor 106, GRIN3A LBD mod 16, MPTP block 74 (no result: WT yeast gro inh) | CHOP inh conf inactive | MPTP counter 75
O=C(Nc1ccc([N+](=O)[O-])cc1)Nc1nc(-c2ccc(Cl)s2)cs1	CHOP inhibitor 107, WT yeast gro inh 87, GRIN3A LBD mod 416, MPTP block 91 | CHOP inh conf 83 | MPTP counter 87
COC(=O)[C@H](CCSC)NC(=O)Nc1cc(C)ccc1C	none
Cc1nn(-c2ccccc2)c(Cl)c1C(=O)NC1CCCCC1	none
Cc1cc(C)nc(SCC(=O)c2ccc(O)c(O)c2)n1	none (no result: CHOP inhibitor, WT yeast gro inh, EBV gp42 inh)
CC(=O)n1cc(CO)c2ccccc21	none (no result: CHOP inhibitor, WT yeast gro inh, EBV gp42 inh)
O=C(N/N=C/c1ccccc1)c1ccc2c(c1)OCO2	none (no result: CHOP inhibitor, WT yeast gro inh, EBV gp42 inh)
N#CC1=C(N)N2C(=C(C#N)C1c1cccc(Br)c1)Nc1ccccc12 (stereo not given)	CHOP inhibitor 101, GRIN3A LBD mod 24, MPTP block 86 | CHOP inh conf 105 | MPTP counter 55
CCC(C)N1CC(O)=C(c2nc3ccccc3[nH]2)C1=N (stereo not given)	none
COC(=O)c1c(NC(=O)C(=O)NCCCN2CCOCC2)sc2c1CCCC2	none (no result: CHOP inhibitor, WT yeast gro inh, EBV gp42 inh)
Cc1cc(C)n(-c2nc(N(c3ccccc3)c3ccccc3)nc(-n3nc(C)cc3C)n2)n1	CHOP inhibitor 109, GRIN3A LBD mod 34, MPTP block 80 | CHOP inh conf 140 | MPTP counter inactive
C=CCc1cccc(/C=N/NC(=O)CCCNc2ccc(C)cc2)c1O	CHOP inhibitor 97, GRIN3A LBD mod 12, MPTP block 54 | CHOP inh conf 75 | MPTP counter 30
Cn1nnnc1SCCNCc1ccccc1F	none
Clc1ccc2c(N/N=C/c3cccc(Br)c3)ccnc2c1	CHOP inhibitor 105, WT yeast gro inh 99, GRIN3A LBD mod 15, MPTP block 62 | CHOP inh conf inactive | MPTP counter 94
CC(=O)Nc1ccc2c(c1)CCCC2	none (no result: WT yeast gro inh)
COC(=O)c1ccc(Cn2nc(C)cc2C)cc1	none
S=C(Nc1ccccc1)Nc1ccc(OCc2ccc(Cl)cc2Cl)cc1	CHOP inhibitor 108, GRIN3A LBD mod 14, MPTP block 85 | CHOP inh conf 115 | MPTP counter 89
O=C1N/C(=C/c2ccc(N3CCOCC3)o2)C(=O)N1c1ccccc1	none
O=S(=O)(NCC(Nc1ccc(Cl)cc1)c1ccccc1)c1ccccc1 (stereo not given)	CHOP inhibitor 99, WT yeast gro inh 83, GRIN3A LBD mod 23, MPTP block 75 | CHOP inh conf inactive | MPTP counter 87
CCc1nnc(NS(=O)(=O)c2ccc(NC(=S)NC(=O)/C=C/c3ccccc3)cc2)s1	none
COc1cc([N+](=O)[O-])cc(/C=N/NC(=O)c2ccc(NC(=O)c3ccc(C)cc3)cc2)c1O	CHOP inhibitor 105, GRIN3A LBD mod 21, MPTP block 112 | CHOP inh conf inactive | MPTP counter inactive
Cc1cccn2c(Nc3ccccc3)c(-c3ccccn3)nc12	none
Oc1ccc(-c2nnc(SCC3CCCCC3)o2)cc1	CHOP inhibitor 107, MPTP block 55 | CHOP inh conf inactive | MPTP counter 54
Cc1ccccc1N1CC(C(=O)Nc2ccc(S(=O)(=O)N3CCCCC3)cc2)CC1=O (stereo not given)	none (no result: CHOP inhibitor, WT yeast gro inh, EBV gp42 inh)
COc1ccc(C2=CC(=O)N(Nc3ccccc3)C2=O)cc1	CHOP inhibitor 101, MPTP block 61 | CHOP inh conf inactive | MPTP counter inactive
NC(=S)n1[nH]c(-c2ccc([N+](=O)[O-])cc2)c(N=Nc2ccc(Cl)cc2)c1=O	CHOP inhibitor 107, WT yeast gro inh 78, GRIN3A LBD mod 28, EBV gp42 inh 92, MPTP block 106 | CHOP inh conf 114 | MPTP counter 93

High-throughput results (PubChem)
